Converted amounts (≈) assume the structure as drawn.
What was measured:
[1] = Solubility was determined by addition of 10 mM DMSO solution of test compound to PBS (pH 7) until opalescence
[2] = biological target: T1, 5-hydroxytryptamine receptor 2C (Homo sapiens, UniProt P28335); test: Inhibitory concentration against human 5-hydroxytryptamine 2C receptor expressed in CHO-K1 cells using [3H]mesulergine; type: cell-based
T1 sequence (P28335 whole entry): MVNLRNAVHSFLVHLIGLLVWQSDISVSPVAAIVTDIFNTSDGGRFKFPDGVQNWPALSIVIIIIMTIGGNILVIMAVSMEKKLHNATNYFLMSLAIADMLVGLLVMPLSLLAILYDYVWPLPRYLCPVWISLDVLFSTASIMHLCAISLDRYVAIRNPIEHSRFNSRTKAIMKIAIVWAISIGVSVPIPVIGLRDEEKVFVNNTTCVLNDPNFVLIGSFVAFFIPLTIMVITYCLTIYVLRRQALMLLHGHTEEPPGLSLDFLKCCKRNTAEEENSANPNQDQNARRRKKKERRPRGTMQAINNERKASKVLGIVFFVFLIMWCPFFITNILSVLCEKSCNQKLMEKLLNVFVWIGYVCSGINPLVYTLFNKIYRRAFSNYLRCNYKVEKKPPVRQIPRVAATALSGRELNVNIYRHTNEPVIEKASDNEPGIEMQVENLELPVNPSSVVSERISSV
Procedure, shortened: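 SPA competition binding on purchased membranes from CHO-K1 cells expressing h5-HT2c (4 μg/well), with YSi-WGA beads (0.4 mg/well) and [3H]mesulergine tracer, across various test-compound concentrations. Buffer is 50 mM Tris pH 7.7, 50 mM MgCl2 and 0.1% pargyline. Nonspecific binding uses 1 μM cold mesulergine. IC50 is taken by nonlinear regression.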

[3] = biological target: Melanin-concentrating hormone receptor 2 (Homo sapiens, UniProt Q969V1); test: Displacement of 30 pM [125I]-MCH from human MCH2R expressed in CHO-K1 in whole-cell binding assay
[4] = biological target: Melanin-concentrating hormone receptor 1 (Homo sapiens, UniProt Q99705); test: Displacement of 150p M [125I]MCH from human MCH1R expressed in CHO-K1 cells at 10 uM; type: cell-based
Melanin-concentrating hormone receptor 1, sequence (Q99705 whole entry): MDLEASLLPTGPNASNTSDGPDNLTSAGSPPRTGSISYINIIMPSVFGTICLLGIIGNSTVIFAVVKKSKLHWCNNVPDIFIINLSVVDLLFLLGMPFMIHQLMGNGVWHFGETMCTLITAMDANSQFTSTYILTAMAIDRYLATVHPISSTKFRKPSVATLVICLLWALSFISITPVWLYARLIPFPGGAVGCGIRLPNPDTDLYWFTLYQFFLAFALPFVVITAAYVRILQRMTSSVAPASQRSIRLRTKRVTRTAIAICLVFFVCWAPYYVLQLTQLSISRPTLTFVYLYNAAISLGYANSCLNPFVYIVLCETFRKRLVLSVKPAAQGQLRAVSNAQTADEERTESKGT

Melanin-concentrating hormone receptor 2, sequence (Q969V1 whole entry): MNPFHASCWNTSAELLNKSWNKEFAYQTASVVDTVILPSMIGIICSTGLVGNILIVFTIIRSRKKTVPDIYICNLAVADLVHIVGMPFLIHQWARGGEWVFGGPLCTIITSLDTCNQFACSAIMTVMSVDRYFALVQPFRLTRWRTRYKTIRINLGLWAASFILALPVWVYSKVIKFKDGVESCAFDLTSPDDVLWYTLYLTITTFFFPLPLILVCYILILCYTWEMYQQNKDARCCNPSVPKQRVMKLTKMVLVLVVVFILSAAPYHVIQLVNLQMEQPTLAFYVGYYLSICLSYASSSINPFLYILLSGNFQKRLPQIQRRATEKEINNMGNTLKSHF

| Compound | solubility kinetic ([1]; buffer) [µM] | IC50 [2] [µM] | solubility kinetic ([1]; PBS) [µM] | IC50 [3] [µM] | inhibition [4] [%] |
| --- | --- | --- | --- | --- | --- |
| Cc1cc(N2CCNCC2)nc2ccc(NC(=O)/C=C/c3ccc(OC(F)(F)F)cc3)cc12 | 25 (≈ 11.4 µg/mL) | 1.1 | – | > 10 | – |
| Cc1cc(N2CCC(N3CCCC3)CC2)nc2ccc(NC(=O)COc3ccc(OC(F)(F)F)cc3)cc12 | – | – | – | 6.3 | – |
| Cc1cc(N2CCOCC2)nc2ccc(NC(=O)COc3ccc(OC(F)(F)F)cc3)cc12 | – | > 10 | 25 (≈ 11.5 µg/mL) | > 10 | – |
| Cc1cc(N2CCC(N)CC2)nc2ccc(NC(=O)COc3ccc(OC(F)(F)F)cc3)cc12 | – | – | 150 (≈ 71.2 µg/mL) | 4.7 | – |
| Cc1cc(N2CCCNCC2)nc2ccc(NC(=O)/C=C/c3ccc(OC(F)(F)F)cc3)cc12 | – | 1.6 | – | – | – |
| Cc1cc(N2CCN(C)CC2)nc2ccc(NC(=O)COc3ccc(Cl)cc3Cl)cc12 | 25 (≈ 11.5 µg/mL) | 0.61 | – | > 10 | – |
| COc1ccc(OC)c(/C=C/C(=O)Nc2ccc3nc(N4CCN(C)CC4)cc(C)c3c2)c1 | – | – | – | – | 47 |
| Cc1cc(NC(C)CN(C)C)nc2ccc(NC(=O)/C=C/c3ccc(OC(F)(F)F)cc3)cc12 (stereo not given) | – | 18 | – | – | – |

The remaining lines, values ahead:

| solubility kinetic ([1]; buffer) [µM] | IC50 [2] [µM] | solubility kinetic ([1]; PBS) [µM] | IC50 [3] [µM] | inhibition [4] [%] | Compound |
| --- | --- | --- | --- | --- | --- |
| 100 (≈ 44.7 µg/mL) | 0.77 | – | – | – | CNCCN(C)c1cc(C)c2cc(NC(=O)COc3ccc(Cl)cc3Cl)ccc2n1 |
| – | 5.9 | 5 (≈ 2.17 µg/mL) | > 10 | – | Cc1cc(N(C)CCO)nc2ccc(NC(=O)COc3ccc(Cl)cc3Cl)cc12 |
| – | – | 80 (≈ 36.9 µg/mL) | 4.5 | – | Cc1cc(N(C)CCN(C)C)nc2ccc(NC(=O)COc3ccc(Cl)cc3Cl)cc12 |
| – | – | – | – | 41 | Cc1cc(N2CCN(c3ncccn3)CC2)nc2ccc(NC(=O)COc3ccc(Cl)cc3Cl)cc12 |
| – | – | 10 (≈ 4.46 µg/mL) | – | – | Cc1cc(N2CCOCC2)nc2ccc(NC(=O)COc3ccc(Cl)cc3Cl)cc12 |
| – | – | – | – | 52 | CCOc1ccc(/C=C/C(=O)Nc2ccc3nc(N4CCN(C)CC4)cc(C)c3c2)cc1OC |

Source: ChEMBL document CHEMBL1140405, “6-Acylamino-2-aminoquinolines as potent melanin-concentrating hormone 1 receptor antagonists. Identification, structure-activity relationship, and investigation of binding mode” (J Med Chem, 2005)
